# Reference: ChEMBL document CHEMBL3297714, “Gigantol, a bibenzyl from Dendrobium draconis, inhibits the migratory behavior of non-small cell lung cancer cells” (J Nat Prod, 2014)
# Active and inactive are the calls of the source. The calls are words filed in the database; no cut-off is given here.
# Experiments:
# [1] = system: NCI-H460; assay: Cytotoxicity against human NCI-H460 cells assessed as cell viability at 50 uM for 24 hrs by MTT assay; type: functional; settings: NCI-H460, 24 h, read-out: Activity
# How it was run: (§1)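 MTT was given for 4 h at 37 °C, formazan was solubilized in DMSO and absorbance taken at 570. Viability is % of untreated control. IC50 came from four independent experiments. n = 4.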
# [2] = system: NCI-H460; assay: Cytotoxicity against human NCI-H460 cells assessed as cell viability at 100 uM for 24 hrs by MTT assay; type: functional; settings: NCI-H460, 24 h, read-out: Activity; how it was run: as §1
# [3] = system: NCI-H460; assay: Cytotoxicity against human NCI-H460 cells assessed as cell viability at 500 uM for 24 hrs by MTT assay; type: functional; settings: NCI-H460, 24 h, read-out: Activity; how it was run: as §1
# [4] = system: NCI-H460; assay: Cytotoxicity against human NCI-H460 cells assessed as cell viability at < 20 uM for 24 hrs by MTT assay; type: functional, cell-based; how it was run: as §1
# [5] = system: NCI-H460; assay: Cytotoxicity against human NCI-H460 cells assessed as cell viability for 24 hrs by MTT assay; type: functional, cell-based; settings: NCI-H460, 24 h; how it was run: as §1
# [6] = system: NCI-H460; assay: Cytotoxicity against human NCI-H460 cells assessed as cell viability at 0 to 20 uM for 12 to 72 hrs by MTT assay; type: functional, cell-based
# How it was run: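 MTT was added for 4 h at 37 °C, formazan was dissolved in DMSO and read at 570. Viability is given as % of untreated cells. Mean ± SD, n = 4.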
# [7] = system: NCI-H460; assay: Inhibition of human NCI-H460 cells invasion after 24 hrs by transwell assay; type: functional, cell-based
# How it was run: (§2)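 Matrigel-coated Transwell inserts (8 μm pore) were seeded with H460 cells at 1.5 × 10^5/well in RPMI with 0.1% FBS plus compound (0−20 μM), with 10% FBS RPMI in the lower chamber, for 24 or 48 h. Cells that invaded the underside were stained with 10 μg/mL Hoechst 33342 for 30 min and counted per field by fluorescence microscopy. n = 4.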
# [8] = system: NCI-H460; assay: Induction of apoptosis in human NCI-H460 cells at 50 to 100 uM for 24 hrs by Hoechst-[…]/PI staining based fluorescence microscopic analysis; type: functional, cell-based
# How it was run: (§3)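 They were stained with 10 μg/mL Hoechst 33342 plus 5 μg/mL propidium iodide for 30 min. Apoptotic (Hoechst-condensed) and necrotic (PI-positive) cells were scored by fluorescence microscopy as % versus untreated control.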
# [9] = system: NCI-H460; assay: Inhibition of human NCI-H460 cells migration after 24 to 72 hrs by wound healing assay; type: functional, cell-based
# How it was run: (§4)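 H460 cells were seeded at 2.5 × 10^5/well and grown to a monolayer, then scratched with a 1 mm tip and washed with PBS. They were kept in serum-free RPMI with 0−20 μM for 24 h, or ± 20 μM for 24, 48 and 72 h. The wound was photographed, and migration was calculated as the change in wound space divided by that of control. Mean ± SD, n = 4.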
# [10] = system: NCI-H460; assay: Inhibition of human NCI-H460 cells migration at 5 uM after 24 hrs by wound healing assay; type: functional; settings: NCI-H460, 24 h; how it was run: as §4
# [11] = system: NCI-H460; assay: Inhibition of human NCI-H460 cells migration at 10 uM after 24 hrs by wound healing assay; type: functional; settings: NCI-H460, 24 h; how it was run: as §4
# [12] = system: NCI-H460; assay: Inhibition of human NCI-H460 cells migration at 20 uM after 24 hrs by wound healing assay; type: functional; settings: NCI-H460, 24 h; how it was run: as §4
# [13] = system: NCI-H460; assay: Inhibition of human NCI-H460 cells migration at 20 uM by wound healing assay; type: functional, cell-based; settings: TDE = time-dependent effect; how it was run: as §4
# [14] = system: NCI-H460; assay: Inhibition of human NCI-H460 cells migration at 10 uM after 24 hrs by Boyden chamber assay relative to control; type: functional
# How it was run: (§5)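 For the Boyden chamber, H460 cells at 5 × 10^4/well were placed on the upper side of an 8 μm Transwell filter in RPMI with 0.1% FBS plus compound (0−20 μM) for 24 h, with 10% FBS below. Non-migrated cells were swabbed off, and underside cells were stained with 10 μg/mL Hoechst 33342 for 30 min and counted per field. n = 4.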
# [15] = system: NCI-H460; assay: Inhibition of human NCI-H460 cells migration at 20 uM after 24 hrs by Boyden chamber assay relative to control; type: functional; how it was run: as §5
# [16] = system: NCI-H460; assay: Inhibition of human NCI-H460 cells migration at 5 uM after 24 hrs by Boyden chamber assay relative to control; type: functional; how it was run: as §5
# [17] = system: NCI-H460; assay: Inhibition of human NCI-H460 cells invasion at 0 to 20 uM by transwell assay; type: functional, cell-based; settings: TDE = time-dependent effect; how it was run: as §2
# [18] = system: NCI-H460; assay: Decrease in filopodia protrussions in human NCI-H460 cells at 10 to 20 uM for 24 hrs by phalloidin staining based fluorescence microscopic analysis; type: functional, cell-based
# How it was run: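 H460 cells were seeded at 5 × 10^4/well and treated 24 h (0−20 μM). Cells were fixed in 4% paraformaldehyde, permeabilized with 0.1% Triton X-100 and blocked with 0.2% BSA, then stained with rhodamine-phalloidin (1:100, 15 min) or Hoechst 33342. Filopodia per cell were counted by fluorescence microscopy relative to untreated cells.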
# [19] = system: NCI-H460; assay: Decrease in Cdc42 expression in human NCI-H460 cells at 0 to 20 uM for 24 hrs by Western blot analysis; type: functional, cell-based
# How it was run: (§6)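 H460 cells were seeded at 5 × 10^5/well, left overnight, then exposed to 0−20 μM for 24 h. Lysis used Tris-HCl pH 7.5 buffer with Triton X-100, vanadate, NaF, PMSF and protease inhibitors, 40 min on ice. 60 μg protein per lane was run on 10% SDS-PAGE and blotted to nitrocellulose. Primary antibody overnight at 4 °C, then HRP secondary. Chemiluminescence, densitometry, β-actin loading control.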
# [20] = system: NCI-H460; assay: Decrease in Cav-1 expression in human NCI-H460 cells at 0 to 20 uM for 24 hrs by Western blot analysis; type: functional, cell-based; how it was run: as §6
# [21] = target: RAC-alpha serine/threonine-protein kinase (Homo sapiens) (UniProt P31749); assay: Inhibition of Akt phosphorylation at Ser473 in human NCI-H460 cells at 0 to 20 uM for 24 hrs by Western blot analysis; type: cell-based; how it was run: as §6
# Sequence of RAC-alpha serine/threonine-protein kinase (Homo sapiens) (P31749 whole entry): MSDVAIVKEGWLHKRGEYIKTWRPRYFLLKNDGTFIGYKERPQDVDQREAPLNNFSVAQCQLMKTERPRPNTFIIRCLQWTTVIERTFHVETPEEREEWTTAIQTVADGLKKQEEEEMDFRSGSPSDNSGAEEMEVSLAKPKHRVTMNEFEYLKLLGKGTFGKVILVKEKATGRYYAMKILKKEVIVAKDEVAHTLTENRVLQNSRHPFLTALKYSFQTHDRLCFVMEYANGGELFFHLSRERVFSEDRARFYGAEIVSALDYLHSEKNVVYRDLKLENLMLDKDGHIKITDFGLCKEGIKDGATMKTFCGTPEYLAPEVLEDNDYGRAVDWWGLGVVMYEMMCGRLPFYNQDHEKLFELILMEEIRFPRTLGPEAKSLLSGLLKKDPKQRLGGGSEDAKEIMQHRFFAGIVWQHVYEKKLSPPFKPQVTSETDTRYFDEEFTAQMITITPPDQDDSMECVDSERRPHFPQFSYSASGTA
# [22] = target: Focal adhesion kinase 1 (Homo sapiens) (UniProt Q05397); assay: Inhibition of Fak phosphorylation at Tyr397 in human NCI-H460 cells at 0 to 20 uM for 24 hrs by Western blot analysis; type: cell-based; how it was run: as §6
# Sequence of Focal adhesion kinase 1 (Homo sapiens) (Q05397 2-1052 limits assumed): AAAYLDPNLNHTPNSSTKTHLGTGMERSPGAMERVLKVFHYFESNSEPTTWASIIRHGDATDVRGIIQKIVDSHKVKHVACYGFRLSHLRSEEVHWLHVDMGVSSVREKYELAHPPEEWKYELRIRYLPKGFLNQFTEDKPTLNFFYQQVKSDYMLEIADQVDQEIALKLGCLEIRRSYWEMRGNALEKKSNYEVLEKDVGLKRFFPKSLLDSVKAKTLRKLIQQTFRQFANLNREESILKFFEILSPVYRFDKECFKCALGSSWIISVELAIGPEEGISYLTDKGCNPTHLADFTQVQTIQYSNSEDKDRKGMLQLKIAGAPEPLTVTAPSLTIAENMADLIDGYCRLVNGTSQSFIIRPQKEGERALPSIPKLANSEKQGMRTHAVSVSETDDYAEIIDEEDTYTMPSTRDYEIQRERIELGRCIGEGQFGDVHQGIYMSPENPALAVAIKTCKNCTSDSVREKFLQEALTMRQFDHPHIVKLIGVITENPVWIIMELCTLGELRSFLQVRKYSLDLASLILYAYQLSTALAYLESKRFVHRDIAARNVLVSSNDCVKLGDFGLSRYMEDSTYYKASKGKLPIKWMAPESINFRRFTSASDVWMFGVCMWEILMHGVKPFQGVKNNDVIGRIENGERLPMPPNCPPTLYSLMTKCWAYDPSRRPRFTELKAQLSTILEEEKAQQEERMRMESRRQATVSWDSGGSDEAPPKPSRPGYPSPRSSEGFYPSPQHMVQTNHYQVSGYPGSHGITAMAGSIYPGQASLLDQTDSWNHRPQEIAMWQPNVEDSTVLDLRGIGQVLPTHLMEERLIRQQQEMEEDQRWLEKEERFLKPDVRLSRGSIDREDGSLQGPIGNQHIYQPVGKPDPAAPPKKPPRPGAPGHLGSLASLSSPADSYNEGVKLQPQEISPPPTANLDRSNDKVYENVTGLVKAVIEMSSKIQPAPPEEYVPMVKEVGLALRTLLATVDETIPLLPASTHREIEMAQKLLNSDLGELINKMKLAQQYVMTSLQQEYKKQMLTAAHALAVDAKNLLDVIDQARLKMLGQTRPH
# [23] = system: NCI-H460; assay: Effect on Fak expression in human NCI-H460 cells at 0 to 20 uM for 24 hrs by Western blot analysis; type: functional, cell-based; how it was run: as §6
# [24] = system: NCI-H460; assay: Inhibition of human NCI-H460 cells migration overexpressing Cav-1 at 20 uM after 24 hrs by wound healing assay; type: functional, cell-based
# How it was run: (§7)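 H460 cells were stably transfected (Lipofectamine 2000) with Cav-1 expression, Cav-1 shRNA or control plasmid, selected with antibiotic for 30 days and pooled, then passaged twice without G418. Confluent monolayers were scratched with a 1 mm tip and treated with 20 μM for 24 h. Wound-space change was expressed relative to untreated cells. n = 4.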
# [25] = system: NCI-H460; assay: Inhibition of human NCI-H460 cells migration transfected with Cav-1 shRNA at 20 uM after 24 hrs by wound healing assay; type: functional, cell-based; how it was run: as §7
# [26] = system: NCI-H292; assay: Inhibition of human NCI-H292 cells migration at 0 to 20 uM after 24 hrs by wound healing assay; type: functional, cell-based
# How it was run: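 NCI-H292 cells in RPMI-1640 with 10% FBS were grown to a confluent monolayer and scratched with a 1 mm tip. They were incubated in serum-free RPMI with 0−20 μM for 24 h. The change in wound space was measured from photographs relative to untreated cells.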
# [27] = system: HaCaT; assay: Cytotoxicity against human HaCaT cells assessed as cell migration at 0 to 20 uM after 24 hrs by wound healing assay; type: cell-based
# How it was run: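 HaCat keratinocytes grown in DMEM with 10% FBS, 2 mM L-glutamine and penicillin/streptomycin. A confluent monolayer was scratched with a 1 mm tip, washed with PBS, and kept in serum-free medium with compound (0−20 μM) for 24 h. The wound was photographed, and the change in wound space was expressed relative to untreated cells.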
# [28] = system: NCI-H460; assay: Induction of necrosis in human NCI-H460 cells at 50 to 100 uM for 24 hrs by Hoechst-[…]/PI staining based fluorescence microscopic analysis; type: functional, cell-based; how it was run: as §3
# [29] = system: NCI-H460; assay: Effect on unphosphorylated Akt level in human NCI-H460 cells at 0 to 20 uM for 24 hrs by Western blot analysis; type: functional, cell-based; how it was run: as §6
smiles,measurement,setting,value
COc1cc(O)cc(CCc2ccc(O)c(OC)c2)c1 [GIGANTOL],viability at 50 µM,[1],83%
same,viability at 100 µM,[2],80%
same,viability at 500 µM,[3],20%
same,Activity,[4],inactive
same,IC50,[5],248 µM
same,Activity,[6],inactive
same,inhibition,[7],Dose-dependent effect
same,Activity,[8],Active
same,inhibition,[9],Dose-dependent effect
same,inhibition at 5 µM,[10],30%
same,inhibition at 10 µM,[11],50%
same,inhibition at 20 µM,[12],70%
same,inhibition,[13],tde
same,fold change (FC),[14],0.4
same,fold change (FC),[15],0.3
same,fold change (FC),[16],0.7
same,inhibition,[17],tde
same,inhibition,[18],Active
same,inhibition,[19],Active
same,inhibition,[20],Active
same,inhibition,[21],Active
same,Activity,[22],inactive
same,Activity,[23],inactive
same,inhibition,[24],Active
same,inhibition,[25],Active
same,inhibition,[26],Active
same,Activity,[27],Non-toxic
same,Activity,[28],inactive
same,Activity,[29],inactive
